Reference: ChEMBL document CHEMBL4052722, “Virtual screening, synthesis and biological evaluation of DNA intercalating antiviral agents” (Bioorg Med Chem Lett, 2017)

How the values were obtained:
[1] = Cytotoxicity against African green monkey CV1 cells assessed as reduction in cell viability preincubated for 4 hrs measured after 24 hrs by MTT assay relative to control; type: cell-based, CV-1; conditions: chlorocebus aethiops
How it was run: (§1)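 CV-1 cells were exposed to test samples at 0.1, 10 and 100 μM. Viability was read by MTT assay.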

[2] = Cytotoxicity against African green monkey CV1 cells assessed as cell viability at 0.1 to 100 uM preincubated for 4 hrs measured after 24 hrs by MTT assay relative to control; type: cell-based, CV-1; conditions: chlorocebus aethiops, read-out: Activity; how it was run: as §1
[3] = tested on: Vesicular stomatitis virus; assay: Antiviral activity against Vesicular stomatitis virus at 0.2 to 620 uM after 24 hrs post infection relative to control; type: functional
Bos taurus = species on record: Bos taurus; assay: Displacement of ethidium bromide from calf thymus DNA by fluorescence binding assay

SMILES	CC50 at 24 h [1] [µM]	viability at 24 h, up to 100 µM [2] [%]	Activity [3] [%]	log Ka (Bos taurus)
CCN(CC)CCNCCn1c2ccccc2c2nc3ccccc3nc21	> 100	99	73	6.82
CCN(CC)CCCNC(=O)Cn1c2ccccc2c2nc3ccccc3nc21	100	88	85	4.93
CC(O)N(C)CCn1c2ccccc2c2nc3ccccc3nc21 (stereo not drawn)	100	78	–	–
O=C(CN1CCCC1)NN1C(=O)c2cccc3cccc(c23)C1=O	> 100	99	–	5.41
CCCCN(CCO)CCN1C(=O)c2cccc3cccc(c23)C1=O	> 100	70	–	–
COC(=O)CN1CCN(CCN2C(=O)c3cccc4cccc(c34)C2=O)CC1	> 100	78	–	–
CCN(CCO)CCN1C(=O)c2cccc3cccc(c23)C1=O	100	79	–	–
CCN(CC)CCn1c2ccc(OC)cc2c2nc3ccccc3nc21	100	60	–	–
CN(C)CCNC(=O)CCCn1c2ccccc2c2nc3ccccc3nc21	100	93	–	5.01
O=C(CN1CCCCCC1)NN1C(=O)c2cccc3cccc(c23)C1=O	> 100	97	–	5.53
O=C(CCCn1c2ccccc2c2nc3ccccc3nc21)NCCN1CCCCC1	100	93	–	4.98
Cc1ccc2c(c1)c1nc3ccccc3nc1n2CCN1CCN(C)CC1	100	87	–	–
CN(C)CCCn1c2ccccc2c2nc3ccccc3nc21	–	–	23	6.01
CN1CCN(CCn2c3ccc4ccccc4c3c3nc4ccccc4nc32)CC1	–	–	17	6.58
CN(C)CCCCCCn1c2ccccc2c2nc3ccccc3nc21	–	–	82	5.81
CC1CCCCN1CCCn1c2ccccc2c2nc3ccccc3nc21 (stereo not drawn)	–	–	56	6.28
CN1CCN(CCN2C(=O)c3cccc4cccc(c34)C2=O)CC1	100	65	–	–
CCN(CC)CCOC(=O)CCCn1c2ccccc2c2nc3ccccc3nc21	–	–	0	5.45
CC1CCCCN1CCn1c2ccc3ccccc3c2c2nc3ccccc3nc21 (stereo not drawn)	–	–	20	6.83
CN(C)CCCCCn1c2ccccc2c2nc3ccccc3nc21	–	–	68	5.66

SMILES	CC50 at 24 h [1] [µM]	viability at 24 h, up to 100 µM [2] [%]	Activity [3] [%]	log Ka (Bos taurus)
c1ccc2nc3c(nc2c1)c1ccccc1n3CCCCN1CCCCC1	–	–	11	5.93
c1ccc2nc3c(nc2c1)c1ccccc1n3CCCCCCN1CCOCC1	–	–	6	5.73
CCN(CC)CCOCCn1c2ccccc2c2nc3ccccc3nc21	–	–	56	5.26
O=C(Cn1c2ccccc2c2nc3ccccc3nc21)NCCCNCCO	–	–	72	5.06
CN(C)CCCOC(=O)CCCn1c2ccccc2c2nc3ccccc3nc21	–	–	100	5.32
O=C(CCCCCN1C(=O)c2cccc3cccc(c23)C1=O)NCCCN1CCOCC1	–	–	50	6.03
O=C(CN1CCCC1)N/N=C1/C(=O)Nc2ccc3ccccc3c21	–	–	10	6.44
CCN(CC)CCCCn1c2ccccc2c2nc3ccccc3nc21	–	–	10	6.22
O=C(Cn1c2ccccc2c2nc3ccccc3nc21)NCCN1CCCCC1	–	–	80	5.15
O=C(Cn1c2ccccc2c2nc3ccccc3nc21)NCCNCCO	–	–	70	5.37
c1ccc2nc3c(nc2c1)c1ccccc1n3CCCCCN1CCOCC1	–	–	77	5.73
O=C(CCCn1c2ccccc2c2nc3ccccc3nc21)NCCCN1CCOCC1	> 100	85	–	5.11
c1ccc2nc3c(nc2c1)c1ccccc1n3CCCN1CCCCC1	–	–	28	6.04
CCN(CC)CCCNC(=O)CCCN1C(=O)c2cccc3cccc(c23)C1=O	–	–	15	6.21
CCN(CC)CCNC(=O)CCN1C(=O)c2cccc3cccc(c23)C1=O	–	–	20	5.85
CCCN(CCC)CCn1c2ccccc2c2nc3ccccc3nc21	–	–	90	6.09
O=C(CCCn1c2ccccc2c2nc3ccccc3nc21)OCCCN1CCOCC1	–	–	100	5.35
c1ccc2nc3c(nc2c1)c1ccccc1n3CCOCCN1CCCCC1	–	–	51	5.19
CCN(CC)CCCNC(=O)CCCCCN1C(=O)c2cccc3cccc(c23)C1=O	–	–	50	6.81
O=C(CCCn1c2ccccc2c2nc3ccccc3nc21)NCCN1CCOCC1	> 100	95	–	4.91

SMILES	CC50 at 24 h [1] [µM]	viability at 24 h, up to 100 µM [2] [%]	Activity [3] [%]	log Ka (Bos taurus)
CN1CCN(CC(=O)NN2C(=O)c3cccc4cccc(c34)C2=O)CC1	100	84	–	5.43
CCN(CC)CCNC(=O)CCCn1c2ccccc2c2nc3ccccc3nc21	100	88	–	5.25
CN(CCO)CCN1C(=O)c2cccc3cccc(c23)C1=O	> 100	88	–	–
c1ccc2nc3c(nc2c1)c1ccccc1n3CCCCN1CCOCC1	–	–	35	5.94
CCN(CC)CCN1C(=O)/C(=N\NC(=O)CN2CCOCC2)c2ccccc21	–	–	8	6.21
CCCN(CCC)CCCn1c2ccccc2c2nc3ccccc3nc21	–	–	41	6.13
CCN(CC)CCCNC(=O)CCN1C(=O)c2cccc3cccc(c23)C1=O	–	–	10	5.79
CCN(CC)CCN1C(=O)/C(=N\NC(=O)CCN2CCCCC2)c2ccccc21	–	–	100	5.39
OCCNCCn1c2ccc3ccccc3c2c2nc3ccccc3nc21	–	–	20	6.8
CC1CCN(CC(=O)NN2C(=O)c3cccc4cccc(c34)C2=O)CC1	> 100	104	–	5.73
CN1CCN(CC(=O)N/N=C2\C(=O)Nc3ccccc32)CC1	–	–	80	5.43
COC(=O)CN(C)CCCN1C(=O)c2cccc3cccc(c23)C1=O	> 100	90	–	–
c1ccc2nc3c(nc2c1)c1ccccc1n3CCNCCN1CCOCC1	–	–	40	6.17
c1ccc2nc3c(nc2c1)c1ccccc1n3CCN1CCCCCC1	–	–	90	6.16
c1ccc2nc3c(nc2c1)c1ccccc1n3CCCCCN1CCCCC1	–	–	89	5.68
O=C(CCCn1c2ccccc2c2nc3ccccc3nc21)OCCN1CCCCC1	–	–	25	5.57
CCN(CC)CCCC(C)N1C(=O)c2cccc3cccc(c23)C1=O (stereo not drawn)	50	86	–	5.5
OCCNCCn1c2ccccc2c2nc3ccccc3nc21	–	–	80	6.31
CN(C)CCCNC(=O)CCCn1c2ccccc2c2nc3ccccc3nc21	> 100	96	–	5.09
